Results taken from ChEMBL document CHEMBL1153598, “Syntheses of low-hemolytic antimicrobial gratisin peptides” (Bioorg Med Chem Lett, 2009).
Converted amounts (≈) assume the structure as drawn. Non-standard residues stand in square brackets, D forms with d. Residues, ends and D or L forms follow the SMILES beside them. Orn = NCCC[C@H](N)C(=O)O

Experiments:
Bacillus subtilis = experiment: Antibiotic activity against Bacillus subtilis NBRC 3513 by microplate dilution assay; type: functional
Outline: (§1)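 Minimum inhibitory concentration determined by microplate dilution, inoculum 10⁶ organisms per ml. Strains tested: Bacillus subtilis NBRC 3513, Bacillus megaterium ATCC 19213, Staphylococcus epidermidis NBRC 12933, Staphylococcus aureus NBRC 12732, Pseudomonas aeruginosa NBRC 3080, Escherichia coli NBRC 12734. MIC reported in µg/mL.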

Priestia megaterium = experiment: Antibiotic activity against Bacillus megaterium ATCC 19213 by microplate dilution assay; type: functional; outline: as §1
[1] = system: Staphylococcus epidermidis; experiment: Antibiotic activity against Staphylococcus epidermidis NBRC 12933 by microplate dilution assay; type: functional; outline: as §1
Staphylococcus aureus = experiment: Antibiotic activity against Staphylococcus aureus NBRC 12732 by microplate dilution assay; type: functional; outline: as §1
Pseudomonas aeruginosa = experiment: Antibiotic activity against Pseudomonas aeruginosa NBRC 3080 by microplate dilution assay; type: functional; outline: as §1
Escherichia coli = experiment: Antibiotic activity against Escherichia coli NBRC 12734 by microplate dilution assay; type: functional; outline: as §1
[2] = Cytotoxicity against human red blood cells assessed as hemolysis after 30 mins; type: cell-based; settings: erythrocyte, 0.5 h

MIC (Bacillus subtilis) [µg/mL] | MIC (Priestia megaterium) [µg/mL] | MIC [1] [µg/mL] | MIC (Staphylococcus aureus) [µg/mL] | MIC (Pseudomonas aeruginosa) [µg/mL] | MIC (Escherichia coli) [µg/mL] | SMILES | Activity [2]
6.25 (≈ 4.57 µM) | 6.25 (≈ 4.57 µM) | 6.25 (≈ 4.57 µM) | 3.13 (≈ 2.29 µM) | 50 (≈ 36.6 µM) | 100 (≈ 73.1 µM) | CCCC[C@H]1NC(=O)[C@@H]2CCCN2C(=O)[C@@H](Cc2ccccc2)NC(=O)[C@H](CC(C)C)NC(=O)[C@H](CCCN)NC(=O)[C@H](C(C)C)NC(=O)[C@@H](CCCC)NC(=O)[C@@H]2CCCN2C(=O)[C@@H](Cc2ccccc2)NC(=O)[C@H](CC(C)C)NC(=O)[C@H](CCCN)NC(=O)[C@H](C(C)C)NC1=O | Dose-dependent effect
6.25 (≈ 4.57 µM) | 6.25 (≈ 4.57 µM) | 12.5 (≈ 9.14 µM) | 12.5 (≈ 9.14 µM) | 100 (≈ 73.1 µM) | > 100 | CC(C)C[C@@H]1NC(=O)[C@H](CCCN)NC(=O)[C@H](C(C)C)NC(=O)[C@@H](CC(C)C)NC(=O)[C@@H]2CCCN2C(=O)[C@@H](Cc2ccccc2)NC(=O)[C@H](CC(C)C)NC(=O)[C@H](CCCN)NC(=O)[C@H](C(C)C)NC(=O)[C@@H](CC(C)C)NC(=O)[C@@H]2CCCN2C(=O)[C@@H](Cc2ccccc2)NC1=O | Dose-dependent effect
> 100 | > 100 | > 100 | 100 (≈ 76 µM) | > 100 | > 100 | CC(C)C[C@@H]1NC(=O)[C@H](CCCN)NC(=O)[C@H](C(C)C)NC(=O)[C@@H](CO)NC(=O)[C@@H]2CCCN2C(=O)[C@@H](Cc2ccccc2)NC(=O)[C@H](CC(C)C)NC(=O)[C@H](CCCN)NC(=O)[C@H](C(C)C)NC(=O)[C@@H](CO)NC(=O)[C@@H]2CCCN2C(=O)[C@@H](Cc2ccccc2)NC1=O | Dose-dependent effect
12.5 (≈ 9.74 µM) | 12.5 (≈ 9.74 µM) | 25 (≈ 19.5 µM) | 12.5 (≈ 9.74 µM) | > 100 | > 100 | CC(C)C[C@@H]1NC(=O)[C@H](CCCN)NC(=O)[C@H](C(C)C)NC(=O)[C@@H](C)NC(=O)[C@@H]2CCCN2C(=O)[C@@H](Cc2ccccc2)NC(=O)[C@H](CC(C)C)NC(=O)[C@H](CCCN)NC(=O)[C@H](C(C)C)NC(=O)[C@@H](C)NC(=O)[C@@H]2CCCN2C(=O)[C@@H](Cc2ccccc2)NC1=O (cyclo(L[dF]P[dA]V[Orn]L[dF]P[dA]V[Orn])) | Dose-dependent effect
100 (≈ 79.6 µM) | 100 (≈ 79.6 µM) | > 100 | 100 (≈ 79.6 µM) | > 100 | > 100 | CC(C)C[C@@H]1NC(=O)[C@H](CCCN)NC(=O)[C@H](C(C)C)NC(=O)CNC(=O)[C@@H]2CCCN2C(=O)[C@@H](Cc2ccccc2)NC(=O)[C@H](CC(C)C)NC(=O)[C@H](CCCN)NC(=O)[C@H](C(C)C)NC(=O)CNC(=O)[C@@H]2CCCN2C(=O)[C@@H](Cc2ccccc2)NC1=O | Dose-dependent effect
6.25 (≈ 4.67 µM) | 6.25 (≈ 4.67 µM) | 12.5 (≈ 9.33 µM) | 12.5 (≈ 9.33 µM) | > 100 | > 100 | CC(C)C[C@@H]1NC(=O)[C@H](CCCN)NC(=O)[C@H](C(C)C)NC(=O)[C@@H](C(C)C)NC(=O)[C@@H]2CCCN2C(=O)[C@@H](Cc2ccccc2)NC(=O)[C@H](CC(C)C)NC(=O)[C@H](CCCN)NC(=O)[C@H](C(C)C)NC(=O)[C@@H](C(C)C)NC(=O)[C@@H]2CCCN2C(=O)[C@@H](Cc2ccccc2)NC1=O | Dose-dependent effect
6.25 (≈ 4.56 µM) | 6.25 (≈ 4.56 µM) | 6.25 (≈ 4.56 µM) | 6.25 (≈ 4.56 µM) | 25 (≈ 18.3 µM) | 25 (≈ 18.3 µM) | CC(C)C[C@@H]1NC(=O)[C@H](CCCN)NC(=O)[C@H](C(C)C)NC(=O)[C@@H](CCCN)NC(=O)[C@@H]2CCCN2C(=O)[C@@H](Cc2ccccc2)NC(=O)[C@H](CC(C)C)NC(=O)[C@H](CCCN)NC(=O)[C@H](C(C)C)NC(=O)[C@@H](CCCN)NC(=O)[C@@H]2CCCN2C(=O)[C@@H](Cc2ccccc2)NC1=O | Dose-dependent effect
12.5 (≈ 8.94 µM) | 12.5 (≈ 8.94 µM) | 25 (≈ 17.9 µM) | 25 (≈ 17.9 µM) | > 100 | > 100 | CC(C)C[C@@H]1NC(=O)[C@H](CCCN)NC(=O)[C@H](C(C)C)NC(=O)[C@@H](CCC(N)=O)NC(=O)[C@@H]2CCCN2C(=O)[C@@H](Cc2ccccc2)NC(=O)[C@H](CC(C)C)NC(=O)[C@H](CCCN)NC(=O)[C@H](C(C)C)NC(=O)[C@@H](CCC(N)=O)NC(=O)[C@@H]2CCCN2C(=O)[C@@H](Cc2ccccc2)NC1=O | Dose-dependent effect
12.5 (≈ 8.83 µM) | 12.5 (≈ 8.83 µM) | 25 (≈ 17.7 µM) | 12.5 (≈ 8.83 µM) | > 100 | > 100 | CC(C)C[C@@H]1NC(=O)[C@H](CCCN)NC(=O)[C@H](C(C)C)NC(=O)[C@@H](Cc2cnc[nH]2)NC(=O)[C@@H]2CCCN2C(=O)[C@@H](Cc2ccccc2)NC(=O)[C@H](CC(C)C)NC(=O)[C@H](CCCN)NC(=O)[C@H](C(C)C)NC(=O)[C@@H](Cc2cnc[nH]2)NC(=O)[C@@H]2CCCN2C(=O)[C@@H](Cc2ccccc2)NC1=O | Dose-dependent effect

Further lines, the compound ahead of its results:

SMILES | MIC (Bacillus subtilis) [µg/mL] | MIC (Priestia megaterium) [µg/mL] | MIC [1] [µg/mL] | MIC (Staphylococcus aureus) [µg/mL] | MIC (Pseudomonas aeruginosa) [µg/mL] | MIC (Escherichia coli) [µg/mL] | Activity [2]
CC(C)C[C@@H]1NC(=O)[C@H](CCCN)NC(=O)[C@H](C(C)C)NC(=O)[C@@H](CCCCN)NC(=O)[C@@H]2CCCN2C(=O)[C@@H](Cc2ccccc2)NC(=O)[C@H](CC(C)C)NC(=O)[C@H](CCCN)NC(=O)[C@H](C(C)C)NC(=O)[C@@H](CCCCN)NC(=O)[C@@H]2CCCN2C(=O)[C@@H](Cc2ccccc2)NC1=O | 6.25 (≈ 4.47 µM) | 6.25 (≈ 4.47 µM) | 6.25 (≈ 4.47 µM) | 6.25 (≈ 4.47 µM) | 12.5 (≈ 8.94 µM) | 25 (≈ 17.9 µM) | Dose-dependent effect
CC(C)C[C@@H]1NC(=O)[C@H](CCCN)NC(=O)[C@H](C(C)C)NC(=O)[C@@H](Cc2ccccc2)NC(=O)[C@@H]2CCCN2C(=O)[C@@H](Cc2ccccc2)NC(=O)[C@H](CC(C)C)NC(=O)[C@H](CCCN)NC(=O)[C@H](C(C)C)NC(=O)[C@@H](Cc2ccccc2)NC(=O)[C@@H]2CCCN2C(=O)[C@@H](Cc2ccccc2)NC1=O | 6.25 (≈ 4.35 µM) | 6.25 (≈ 4.35 µM) | 12.5 (≈ 8.71 µM) | 12.5 (≈ 8.71 µM) | 100 (≈ 69.6 µM) | > 100 | Dose-dependent effect
CC(C)C[C@@H]1NC(=O)[C@H](CCCN)NC(=O)[C@H](C(C)C)NC(=O)[C@@H](CCC(=O)O)NC(=O)[C@@H]2CCCN2C(=O)[C@@H](Cc2ccccc2)NC(=O)[C@H](CC(C)C)NC(=O)[C@H](CCCN)NC(=O)[C@H](C(C)C)NC(=O)[C@@H](CCC(=O)O)NC(=O)[C@@H]2CCCN2C(=O)[C@@H](Cc2ccccc2)NC1=O | > 100 | > 100 | > 100 | > 100 | > 100 | > 100 | Dose-dependent effect
CC(C)C[C@@H]1NC(=O)[C@H](CCCN)NC(=O)[C@H](C(C)C)NC(=O)[C@@H]([C@H](C)O)NC(=O)[C@@H]2CCCN2C(=O)[C@@H](Cc2ccccc2)NC(=O)[C@H](CC(C)C)NC(=O)[C@H](CCCN)NC(=O)[C@H](C(C)C)NC(=O)[C@@H]([C@H](C)O)NC(=O)[C@@H]2CCCN2C(=O)[C@@H](Cc2ccccc2)NC1=O [listing 1 of 2 here] | 100 (≈ 74.4 µM) | 100 (≈ 74.4 µM) | 100 (≈ 74.4 µM) | 50 (≈ 37.2 µM) | > 100 | > 100 | 
CC(C)C[C@@H]1NC(=O)[C@H](CCCN)NC(=O)[C@H](C(C)C)NC(=O)[C@@H](Cc2ccc(O)cc2)NC(=O)[C@@H]2CCCN2C(=O)[C@@H](Cc2ccccc2)NC(=O)[C@H](CC(C)C)NC(=O)[C@H](CCCN)NC(=O)[C@H](C(C)C)NC(=O)[C@@H](Cc2ccc(O)cc2)NC(=O)[C@@H]2CCCN2C(=O)[C@@H](Cc2ccccc2)NC1=O [GRATISIN] | 6.25 (≈ 4.26 µM) | 6.25 (≈ 4.26 µM) | 12.5 (≈ 8.52 µM) | 6.25 (≈ 4.26 µM) | 100 (≈ 68.1 µM) | 100 (≈ 68.1 µM) | Dose-dependent effect
CCC[C@H]1NC(=O)[C@@H]2CCCN2C(=O)[C@@H](Cc2ccccc2)NC(=O)[C@H](CC(C)C)NC(=O)[C@H](CCCN)NC(=O)[C@H](C(C)C)NC(=O)[C@@H](CCC)NC(=O)[C@@H]2CCCN2C(=O)[C@@H](Cc2ccccc2)NC(=O)[C@H](CC(C)C)NC(=O)[C@H](CCCN)NC(=O)[C@H](C(C)C)NC1=O | 12.5 (≈ 9.33 µM) | 12.5 (≈ 9.33 µM) | 25 (≈ 18.7 µM) | 12.5 (≈ 9.33 µM) | > 100 | > 100 | Dose-dependent effect
CC(C)C[C@@H]1NC(=O)[C@H](CCCN)NC(=O)[C@H](C(C)C)NC(=O)[C@@H]2CCCN2C(=O)[C@@H](Cc2ccccc2)NC(=O)[C@H](CC(C)C)NC(=O)[C@H](CCCN)NC(=O)[C@H](C(C)C)NC(=O)[C@@H]2CCCN2C(=O)[C@@H](Cc2ccccc2)NC1=O [GRAMICIDIN S] (cyclo(L[dF]PV[Orn]L[dF]PV[Orn])) | 3.13 (≈ 2.74 µM) | 3.13 (≈ 2.74 µM) | 3.13 (≈ 2.74 µM) | 3.13 (≈ 2.74 µM) | 25 (≈ 21.9 µM) | 25 (≈ 21.9 µM) | Dose-dependent effect
CC(C)C[C@@H]1NC(=O)[C@H](CCCN)NC(=O)[C@H](C(C)C)NC(=O)[C@@H]([C@H](C)O)NC(=O)[C@@H]2CCCN2C(=O)[C@@H](Cc2ccccc2)NC(=O)[C@H](CC(C)C)NC(=O)[C@H](CCCN)NC(=O)[C@H](C(C)C)NC(=O)[C@@H]([C@H](C)O)NC(=O)[C@@H]2CCCN2C(=O)[C@@H](Cc2ccccc2)NC1=O [listing 2 of 2 here] |  |  |  |  |  |  | Dose-dependent effect
CC(C)C[C@@H]1NC(=O)[C@H](CCCN)NC(=O)[C@H](C(C)C)NC(=O)[C@@H](CCCNC(=N)N)NC(=O)[C@@H]2CCCN2C(=O)[C@@H](Cc2ccccc2)NC(=O)[C@H](CC(C)C)NC(=O)[C@H](CCCN)NC(=O)[C@H](C(C)C)NC(=O)[C@@H](CCCNC(=N)N)NC(=O)[C@@H]2CCCN2C(=O)[C@@H](Cc2ccccc2)NC1=O | 6.25 (≈ 4.3 µM) | 3.13 (≈ 2.15 µM) | 6.25 (≈ 4.3 µM) | 3.13 (≈ 2.15 µM) | 12.5 (≈ 8.6 µM) | 12.5 (≈ 8.6 µM) | Dose-dependent effect
